Data reported in ChEMBL document CHEMBL3108732, “Synthesis and evaluation of analogues of N-phthaloyl-l-tryptophan (RG108) as inhibitors of DNA methyltransferase 1” (J Med Chem, 2014).
pIC50: −log10 of the molar value. Calls of active or inactive are those of the source. No cut-off for these calls is given here.

Key:
[1] = molecular target: T1, DNA (cytosine-5)-methyltransferase 1 (Homo sapiens, UniProt P26358); assay: Inhibition of human recombinant DNMT1 expressed in […] assessed as inhibition of tritiated methyl incorporation from [3H]-labeled AdoMet into hemimethylated DNA duplex after 2 hrs by liquid scintillation counting analysis; type: cell-based
T1 sequence (P26358 whole entry): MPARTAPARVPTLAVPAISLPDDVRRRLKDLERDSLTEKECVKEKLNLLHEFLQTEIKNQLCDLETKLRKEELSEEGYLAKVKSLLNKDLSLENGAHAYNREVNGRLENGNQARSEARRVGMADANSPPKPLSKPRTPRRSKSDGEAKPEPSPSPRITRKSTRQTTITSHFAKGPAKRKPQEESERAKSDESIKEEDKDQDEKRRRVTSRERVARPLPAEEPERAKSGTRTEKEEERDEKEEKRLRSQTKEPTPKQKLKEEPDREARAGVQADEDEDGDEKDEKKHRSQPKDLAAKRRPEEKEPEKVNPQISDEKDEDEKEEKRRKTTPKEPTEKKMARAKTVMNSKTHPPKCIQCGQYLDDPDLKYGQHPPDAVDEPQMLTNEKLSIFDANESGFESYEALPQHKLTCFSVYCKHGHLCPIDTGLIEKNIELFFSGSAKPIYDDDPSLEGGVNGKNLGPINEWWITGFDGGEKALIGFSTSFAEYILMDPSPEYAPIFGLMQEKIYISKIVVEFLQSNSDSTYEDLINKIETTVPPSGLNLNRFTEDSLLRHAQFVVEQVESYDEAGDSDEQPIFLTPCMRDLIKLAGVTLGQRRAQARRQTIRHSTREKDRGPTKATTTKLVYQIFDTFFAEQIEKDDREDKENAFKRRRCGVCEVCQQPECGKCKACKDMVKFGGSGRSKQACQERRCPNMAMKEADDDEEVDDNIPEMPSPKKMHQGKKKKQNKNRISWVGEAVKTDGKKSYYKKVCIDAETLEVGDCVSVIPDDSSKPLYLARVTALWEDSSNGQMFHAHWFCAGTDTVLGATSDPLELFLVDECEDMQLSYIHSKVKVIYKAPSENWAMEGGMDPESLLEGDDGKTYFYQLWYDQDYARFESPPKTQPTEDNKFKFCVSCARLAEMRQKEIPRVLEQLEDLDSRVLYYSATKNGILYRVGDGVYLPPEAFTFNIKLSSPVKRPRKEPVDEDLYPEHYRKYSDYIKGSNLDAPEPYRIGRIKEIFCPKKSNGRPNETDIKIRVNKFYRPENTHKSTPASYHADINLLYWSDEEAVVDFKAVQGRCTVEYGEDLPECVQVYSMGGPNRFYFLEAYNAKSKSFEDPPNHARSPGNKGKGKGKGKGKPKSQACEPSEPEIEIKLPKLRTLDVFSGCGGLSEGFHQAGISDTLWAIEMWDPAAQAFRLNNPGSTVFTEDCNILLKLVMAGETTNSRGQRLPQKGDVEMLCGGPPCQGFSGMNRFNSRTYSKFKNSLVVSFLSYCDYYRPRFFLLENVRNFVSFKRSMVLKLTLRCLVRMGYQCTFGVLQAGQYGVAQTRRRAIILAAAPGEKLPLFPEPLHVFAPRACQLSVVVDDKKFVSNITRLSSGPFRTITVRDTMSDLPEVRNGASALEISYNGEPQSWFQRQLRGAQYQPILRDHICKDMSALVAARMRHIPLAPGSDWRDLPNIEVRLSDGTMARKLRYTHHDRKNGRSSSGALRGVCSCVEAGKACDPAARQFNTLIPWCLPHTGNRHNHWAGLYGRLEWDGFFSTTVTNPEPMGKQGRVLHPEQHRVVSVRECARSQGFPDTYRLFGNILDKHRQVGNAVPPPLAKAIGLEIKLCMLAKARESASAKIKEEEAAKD
Summary of the method: (§1)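 Human recombinant DNMT1 transferred tritiated methyl from [3H]-AdoMet onto a short hemimethylated DNA duplex carrying 8 CpGs, and direct incorporation of the radiolabel was measured. Compounds were first screened at a single concentration.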

DU-145 = assay: Cytotoxicity against human DU145 cells after 72 hrs by MTS assay; type: functional; conditions: DU-145, 72 h, read-out: TC50 (the source's name)
[2] = molecular target: T1, DNA (cytosine-5)-methyltransferase 1; assay: Inhibition of human recombinant DNMT1 expressed in […] assessed as inhibition of tritiated methyl incorporation from [3H]-labeled AdoMet into hemimethylated DNA duplex at 500 uM after 2 hrs by liquid scintillation counting analysis relative to control; type: cell-based; summary of the method: as §1
[3] = Inhibition of Spiroplasma M.SssI using unmethylated DNA as substrate after 2 hrs by agarose gel electrophoresis
[4] = molecular target: DNA (cytosine-5)-methyltransferase 3A (Mus musculus) (UniProt O88508); assay: Binding affinity to mouse Dnmt3A catalytic domain assessed as inhibition of AdoHcy binding at 0.85 mM by WaterLOGSY spectroscopic analysis
[5] = Inhibition of G9a (unknown origin) by [3H]-SAM incorporation assay
Summary of the method: (§2)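 In vitro methyltransferase activity was quantified with a biotin–avidin microplate kinetic assay based on [3H]-SAM incorporation. G9a was tested up to 1 mM.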

[6] = Inhibition of Escherichia coli DAM by [3H]-SAM incorporation assay; summary of the method: as §2

| SMILES | pIC50 [1] | CC50 (DU-145) [µM] | inhibition [2] | other results |
| --- | --- | --- | --- | --- |
| O=C(O)[C@@H]1[C@H](Cc2c[nH]c3ccccc23)CCN1C(=O)c1ccc2ccccc2c1 | 3.89 | 280 |  |  |
| O=C(O)[C@H](Cc1c[nH]c2ccccc12)n1c(=O)[nH]c2ccccc2c1=O |  |  | inactive |  |
| O=C(O)[C@H](Cc1csc2ccccc12)N1C(=O)c2ccccc2C1=O | 3.64 |  |  |  |
| O=C(O)[C@H](Cc1c[nH]c2ccccc12)N1C(=O)c2ccccc2C1=O | 3.41 | 660 |  | pIC50 [3]: 6.94; inhibition [4]: 50% |
| O=C(O)C[C@H](Cc1c[nH]c2ccccc12)N1C(=O)c2ccccc2C1=O |  |  | inactive |  |
| O=C(O)[C@H](Cc1c[nH]c2ccccc12)NSc1ncccc1[N+](=O)[O-] | 4.70 | 211 |  |  |
| O=C(O)[C@H](Cc1cc(=O)[nH]c2ccccc12)N1C(=O)c2ccccc2C1=O |  |  | inactive |  |
| O=C(O)[C@H]1[C@@H](Cc2c[nH]c3ccccc23)CCN1C(=O)c1ccc2ccccc2c1 | 4.30 | 130 |  |  |
| N[C@@H](Cc1c[nH]c2ccccc12)C(=O)O |  |  | inactive |  |
| O=C(O)CN1C(=O)c2ccccc2C1=O |  |  | inactive |  |
| O=C(O)[C@@H]1[C@H](Cc2c[nH]c3ccccc23)CCN1Sc1ccc([N+](=O)[O-])cc1[N+](=O)[O-] | 4.10 | 250 |  |  |
| O=C(O)[C@H](Cc1c[nH]c2ccccc12)CN1C(=O)c2ccccc2C1=O |  |  | inactive |  |
| O=C(O)C1C(Cc2c[nH]c3ccccc23)CCN1C(=O)c1ccc2ccccc2c1 (stereo not given) |  |  | 50% |  |
| O=C(O)[C@H](Cc1c[nH]cn1)N1C(=O)c2ccccc2C1=O |  |  | inactive |  |
| O=C(O)[C@H](Cc1ccccc1)N1C(=O)c2ccccc2C1=O |  |  | inactive |  |
| O=C(CN1C(=O)c2ccccc2C1=O)N[C@@H](Cc1c[nH]c2ccccc12)C(=O)O |  |  | inactive |  |
| O=C(O)[C@H](Cc1c[nH]c2ccccc12)NSc1ccc([N+](=O)[O-])cc1[N+](=O)[O-] | 4.40 | 103 |  |  |
| O=C(O)C1C(Cc2c[nH]c3ccccc23)CCN1C(=O)c1ccccc1 (stereo not given) |  |  | 50% | pIC50 [5]: < 3.00; pIC50 [6]: < 3.12 |
| O=C(O)[C@@H](Cc1c[nH]c2ccccc12)CN1C(=O)c2ccccc2C1=O |  |  | inactive |  |
| O=C(O)[C@@H]1[C@H](Cc2c[nH]c3ccccc23)CCN1C(=O)c1ccccc1 | 4.01 | 230 |  |  |
| O=C(O)[C@@H]1[C@H](Cc2c[nH]c3ccccc23)CCN1C(=O)CN1C(=O)c2ccccc2C1=O |  |  | inactive |  |
| O=C(O)[C@H]1[C@@H](Cc2c[nH]c3ccccc23)CCN1C(=O)c1ccccc1 | 4.14 | 232 |  |  |
| NC(=O)[C@H](Cc1c[nH]c2ccccc12)N1C(=O)c2ccccc2C1=O |  |  | inactive |  |
